Test results as given in ChEMBL document CHEMBL1158800, “Antineoplastic agents. 545. Isolation and structure of turbostatins 1-4 from the Asian marine mollusk Turbo stenogyrus” (2005).
Values after ≈ are worked out from the molar mass of the structure shown.

How the values were obtained:
Assay type in all cases: functional
P388 [1] = assay: In vivo antitumor activity against mouse P388 cells at 4 to 800 mg/ kg; details: dose mg/ kg 4-800
NCI-H460 = assay: Growth inhibition of human NCI-H460 cells after 48 hrs by particle counting method; details: NCI-H460, 48 h
[2] = Growth inhibition of human MXPC3 cells after 48 hrs by particle counting method; details: MXPC3, 48 h
DU-145 = assay: Growth inhibition of human DU145 cells after 48 hrs by particle counting method; details: DU-145, 48 h
MCF7 = assay: Growth inhibition of human MCF7 cells after 48 hrs by particle counting method; details: MCF7, 48 h
KM-20L2 = assay: Growth inhibition of human KM20L2 cells after 48 hrs by particle counting method; details: KM-20L2, 48 h
SF-268 = assay: Growth inhibition of human SF268 cells after 48 hrs by particle counting method; details: SF-268, 48 h
P388 [3] = assay: Growth inhibition of mouse P388 cells after 48 hrs by particle counting method; details: P388, 48 h
Outline: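 Murine P388 lymphocytic leukemia cells in 10% horse serum/Fisher medium, preincubated 24 hrs. Serial dilutions of the compounds were added and cells grown 48 hrs. Cell numbers were counted with a Z1 Coulter particle counter, and the ED50 for growth inhibition was calculated.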

Structure (SMILES) | GI50 (NCI-H460) [µg/mL] | GI50 (DU-145) [µg/mL] | GI50 (MCF7) [µg/mL] | GI50 (P388 [3]) [µg/mL] | T/C (P388 [1]) | GI50 [2] [µg/mL] | GI50 (KM-20L2) [µg/mL] | GI50 (SF-268) [µg/mL]
NCCS(=O)(=O)O [TAURINE] | – | – | – | – | 123 | – | – | –
CCCCCCCCCCC/C=C/[C@@H](O)[C@H](CO[C@@H]1O[C@H](CO)[C@@H](O)[C@H](O)[C@H]1O)NC(=O)CCCCCCCCCCCCCCC [TURBOSTATIN 1] | 0.34 (≈ 0.506 µM) | 1.6 (≈ 2.38 µM) | 0.44 (≈ 0.655 µM) | 0.27 (≈ 0.402 µM) | – | 0.71 (≈ 1.06 µM) | 0.35 (≈ 0.521 µM) | 0.98 (≈ 1.46 µM)
CCCCCCCCCCC/C=C/[C@@H](O)[C@H](CO[C@@H]1O[C@H](CO)[C@H](O)[C@H](O)[C@H]1O)NC(=O)CCCCCCCCCCCCCCC [TURBOSTATIN 3] | 0.55 (≈ 0.818 µM) | 2.6 (≈ 3.87 µM) | 0.48 (≈ 0.714 µM) | 0.25 (≈ 0.372 µM) | – | 1.6 (≈ 2.38 µM) | 0.48 (≈ 0.714 µM) | 1.9 (≈ 2.83 µM)

Further lines, with some results ahead:

GI50 (NCI-H460) [µg/mL] | GI50 (DU-145) [µg/mL] | GI50 (MCF7) [µg/mL] | GI50 (P388 [3]) [µg/mL] | Structure (SMILES) | T/C (P388 [1]) | GI50 [2] [µg/mL] | GI50 (KM-20L2) [µg/mL] | GI50 (SF-268) [µg/mL]
0.53 (≈ 0.757 µM) | 1.7 (≈ 2.43 µM) | 0.39 (≈ 0.557 µM) | 0.15 (≈ 0.214 µM) | CCCCCCCCCCC/C=C/[C@@H](O)[C@H](CO[C@@H]1O[C@H](CO)[C@@H](O)[C@H](O)[C@H]1O)NC(=O)CCCCCCCCCCCCCCCCC [TURBOSTATIN 2] | – | 1 (≈ 1.43 µM) | 0.35 (≈ 0.5 µM) | 1.9 (≈ 2.71 µM)
0.49 (≈ 0.7 µM) | 2.6 (≈ 3.71 µM) | 0.44 (≈ 0.629 µM) | 0.29 (≈ 0.414 µM) | CCCCCCCCCCC/C=C/[C@@H](O)[C@H](CO[C@@H]1O[C@H](CO)[C@H](O)[C@H](O)[C@H]1O)NC(=O)CCCCCCCCCCCCCCCCC [TURBOSTATIN 4] | – | 0.93 (≈ 1.33 µM) | 0.41 (≈ 0.586 µM) | 1.5 (≈ 2.14 µM)
